≈ marks a conversion by molar mass, not a printed value.
What was measured:
Format in all cases: functional
[1] = tested on: Shigella flexneri; test: The relative ability of compound to promote the growth of Shigella flexneri SA 100, a strain lacking the ability to synthesize siderophores was measured as zone stimulation at concentration of 1 mM
Method in brief: (§1)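 S. flexneri SA100 grown overnight in Luria broth, seeded at 10^8/mL into Luria agar with EDDA (250 μg/mL). Compounds made as 10 mM aqueous stocks, diluted in water to 10, 1 or 0.1 mM. 10 μL applied on sterile paper disks. Incubated 37 °C, 18 h; diameters of growth-stimulation zones measured in mm.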

[2] = tested on: Shigella flexneri; test: The relative ability of compound to promote the growth of Shigella flexneri SA 100, a strain lacking the ability to synthesize siderophores was measured as zone stimulation at concentration of 10 mM; method in brief: as §1
[3] = tested on: Shigella flexneri; test: The relative ability of compound to promote the growth of Shigella flexneri SA 100, a strain lacking the ability to synthesize siderophores was measured as zone stimulation at concentration of 0.1 mM; method in brief: as §1
[4] = tested on: Staphylococcus epidermidis; test: Minimum inhibitory concentration was measured against staphylococcus epidermidis 222
Method in brief: (§2)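 Standard agar dilution method; MICs determined externally by an industrial partner rather than in the authors' lab.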

[5] = tested on: Escherichia coli; test: Minimum inhibitory concentration was measured against Escherichia coli EC14; method in brief: as §2
[6] = tested on: Salmonella; test: Minimum inhibitory concentration was measured against salmonella 1135; method in brief: as §2
[7] = tested on: Pseudomonas; test: Minimum inhibitory concentration was measured against Pseudomonas X528; method in brief: as §2
[8] = tested on: Salmonella; test: Minimum inhibitory concentration was measured against salmonella X514; method in brief: as §2
[9] = tested on: Streptococcus pneumoniae; test: Minimum inhibitory concentration was measured against streptococcus pneumonia PARK; method in brief: as §2
[10] = tested on: Shigella flexneri; test: cell growth was measured against Shigella flexneri SA240 using liquid growth assay at 8 hr
Method in brief: (§3)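 Overnight cultures diluted 1:500 into Luria broth containing EDDA 10 μg/mL, with or without test compound at 100 μg/mL. Turbidity read as absorbance at 650 nm (table heading) at 0, 2 and 8 h. SA240 is an iucD:Tn5 siderophore-deficient derivative of SA100. RW193 is E. coli K12 entA, fhuA-positive. AN193 is entA, fhuA-negative, lacking the ferrichrome receptor.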

[11] = tested on: Escherichia coli; test: cell growth was measured against Escherichia coli AN193 using liquid growth assay at 8 hr; method in brief: as §3
[12] = tested on: Escherichia coli; test: cell growth was measured against Escherichia coli RW193 using liquid growth assay at 2 hr; method in brief: as §3
[13] = tested on: Escherichia coli; test: cell growth was measured against Escherichia coli AN193 using liquid growth assay at 0h; method in brief: as §3
[14] = tested on: Escherichia coli; test: cell growth was measured against Escherichia coli RW193 using liquid growth assay at 0h; method in brief: as §3
[15] = tested on: Escherichia coli; test: cell growth was measured against Escherichia coli AN193 using liquid growth assay at 2 hr; method in brief: as §3
[16] = tested on: Shigella flexneri; test: cell growth was measured against Shigella flexneri SA240 using liquid growth assay at 0h; method in brief: as §3
[17] = tested on: Shigella flexneri; test: cell growth was measured against Shigella flexneri SA240 using liquid growth assay at 2 hr; method in brief: as §3
[18] = tested on: Escherichia coli; test: cell growth was measured against Escherichia coli RW193 using liquid growth assay at 8 hr; method in brief: as §3

Compound	Zone of stimulation [1]	Zone of stimulation [2]	Zone of stimulation [3]	MIC [4]	MIC [5]	MIC [6]	MIC [7]	MIC [8]	MIC [9]	Cell growth [10]	Cell growth [11]	Cell growth [12]	Cell growth [13]	Cell growth [14]	Cell growth [15]	Cell growth [16]	Cell growth [17]	Cell growth [18]
CC(=O)N(O)CCC[C@H](NC(=O)[C@H](CCCN(O)C(C)=O)NC(=O)[C@@H](N)CCCN(O)C(C)=O)C(=O)N[C@@H](C(=O)NC1C(=O)N(OCC(=O)O)[C@H]1C)c1ccccc1 (some centres undefined)	12 mm	28 mm	0 mm															
CC(=O)N(O)CCC[C@H](NC(=O)[C@H](CCCN(O)C(C)=O)NC(=O)[C@@H](N)CCCN(O)C(C)=O)C(=O)N[C@@H](C(=O)NC1C(=O)N2C(C(=O)O)=C(Cl)CC[C@H]12)c1ccccc1 (some centres undefined)				> 128 µg/mL	> 64 µg/mL	> 128 µg/mL	> 128 µg/mL	0.125 µg/mL (≈ 0.144 µM)	> 64 µg/mL									
N[C@@H](C(=O)N[C@@H]1C(=O)N2C(C(=O)O)=C(Cl)CC[C@H]12)c1ccccc1 [LORACARBEF ANHYDROUS]				2 µg/mL (≈ 5.72 µM)	0.5 µg/mL (≈ 1.43 µM)	0.5 µg/mL (≈ 1.43 µM)	> 128 µg/mL	0.25 µg/mL (≈ 0.715 µM)	1 µg/mL (≈ 2.86 µM)									
CC(=O)N(O)CCC[C@H](NC(=O)[C@H](CCCN(O)C(C)=O)NC(=O)[C@@H](N)CCCN(O)C(C)=O)C(=O)N[C@@H](C(=O)NC1C(=O)N2C(C(=O)O)=C(Cl)CC[C@H]12)c1ccc(O)cc1 (some centres undefined)				> 128 µg/mL	> 32 µg/mL	> 64 µg/mL	> 128 µg/mL	0.06 µg/mL (≈ 0.068 µM)	> 64 µg/mL	0.974	0.691	0.347	0.001	0.001	0.019	0.001	0.107	1.59
N[C@@H](C(=O)N[C@@H]1C(=O)N2C(C(=O)O)=C(Cl)CS[C@H]12)c1ccccc1.O [CEFACLOR]				2 µg/mL	1 µg/mL	1 µg/mL	> 128 µg/mL	0.25 µg/mL	0.5 µg/mL									
CC(=O)N(O)CCC[C@H](NC(=O)[C@H](CCCN(O)C(C)=O)NC(=O)[C@@H](N)CCCN(O)C(C)=O)C(=O)N[C@@H](C(=O)NC1C(=O)N(OCC(=O)O)[C@H]1C)c1ccc(O)cc1 (some centres undefined)	16 mm	31 mm	0 mm															

From ChEMBL document CHEMBL1125647, “Synthesis and siderophore and antibacterial activity of N5-acetyl-N5-hydroxy-L-ornithine-derived siderophore-beta-lactam conjugates: iron-transport-mediated drug delivery” (1991)
